Source: PubChem (Broad Institute)
PvdQ inh: P. aeruginosa PvdQ acylase inhibitors, primary screen, biochemical, fluorescence, plate reader and imaging, single point | PvdQ acylase [Pseudomonas aeruginosa LESB58] | purified PvdQ acylase | inhibition, % at 10 µM | 340,000 tested, 0.063% active; in the data active = inhibition above about 30%, passing the limit was not always enough;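 note: 0% = vehicle neutral wells and 100% = reference inhibitor wells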
PfHsp90 set2: growth inhibition of PfHsp90-expressing yeast, primary screen, antimalarial PfHsp90 inhibitor project, S. cerevisiae, BacTiter-Glo luminescence, single point, set 2; AID 504621, 2011; 310,000 tested, 0.32% active; BacTiter-Glo ATP, 48 h; yeast lacking PDR1 and PDR3 efflux regulators; inhibition, % at 9.4 µM;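 active = every replicate shows inhibition above about 80%, whatever the replicate mean, limit read from the data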;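 note: 0% = DMSO neutral controls and 100% = 20 µM radicicol positive controls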
T cruzi inh: inhibitors of intracellular T. cruzi growth, primary screen, luminescence, NIH3T3 host cells; T. cruzi beta-gal in NIH3T3, 90 h; inhibition, % (concentration not given with the values); 300,000 tested, 1.4% active; AID 1885, 2009;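 active = mean inhibition across valid replicates above about 55%, limit read from the data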;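 note: signal also drops with host cell toxicity which is not excluded here; 0% = plate median of DMSO wells and 100% = zero luminescence signal; higher percent means less beta-gal luminescence so fewer parasites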
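System: NIH/3T3 fibroblasts plus reporter T. cruzi. Medium: DMEM plus 2% FBS. Probe or stimulus: 5000 reporter trypomastigotes per well. Compound: single 50 nL compound addition per well in DMSO. Incubation: co-culture of at least 90 h after 3 h attachment. Detection: GalScreen β-gal luminescence, detergent lysis, 60 min. Evaluation: parasite load inhibition, %.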
N-glyco inh: increase of ERlucT glycosylation luciferase signal, primary screen, N-linked glycosylation inhibitor project, D54 ERlucT cells, luminescence, set 2; reporter increase, % at 12.5 µM; 360,000 tested, 0.23% active; AID 588692, 2011; D54 ERlucT glycosylation luciferase reporter, 24 h; percent of 100 nM tunicamycin response;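 active = mean luciferase reporter signal, scaled so untreated is 0 and the glycosylation-blocking control 100, at or above a set limit in every replicate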;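 note: luciferase carries N-glycosylation sites so blocking glycosylation raises the light; 0% = median of neutral control wells and 100% = median of 100 nM tunicamycin wells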
HSF1 activator: HSF-1 activators, primary screen, NIH3T3-HGL cells, MG132 stress, luminescence, single point; 300,000 tested, 1.7% active; NIH3T3-HGL HSF-1 luciferase reporter, 8 h; 100% = twice DMSO control signal; activation, % at 9 µM;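 active = mean replicate activation of at least 50% with a set share of replicates each reaching 50%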;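 note: 0% = median of the neutral control wells and 100% = twice that signal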
CaV13 ICDI inh: Disruptors of the CACNA1D IQ motif to Ca2+-dependent inactivation inhibitor domain association, primary screening, Förster resonance energy transfer in intact living … | 340,000 tested, 0.098% active | inhibition, % at 12.3 µM | HEK cells, CFP/YFP FRET ICDI-IQ, plate reader, 10 min; percent FRET-ratio fall versus neutral wells;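 active = mean replicate inhibition of at least 30% and at least 1% of replicates passing that level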;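 note: 0% = median of the neutral control wells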
An asterisk follows results filed as active; ? = inconclusive; nt = no result given. Compounds with a hit are over-represented: about 3% of the library has one in this group of screens.

SMILES	PvdQ inh	PfHsp90 set2	T cruzi inh	N-glyco inh	HSF1 activator	CaV13 ICDI inh
CCN1CCN(S(=O)(=O)c2ccc(Cl)c(C(=O)Oc3ccc(CC(=O)OC)cc3)c2)CC1	-8	-2	nt	1	nt	-6
C=CCNCCOCCOc1ccc(C)cc1Br	-5	-54	56*	-6	26	-3
NC(=O)[C@@H]1CCCN1C(=O)[C@@H](Cc1ccccc1)NC(=O)[C@H]1O[C@@H](n2ccc(N)nc2=O)[C@H](O)[C@@H]1O	nt	nt	nt	nt	nt	-3
O=S(=O)(Nc1ccc(F)cc1)N1CCOCC1	-12	-1	3	0	7	-6
Cc1ccccc1-c1nnc(SCc2ccccc2)o1	-9	nt	22	-1	64*	-3
COc1ccc(NC(=O)c2csc(Cc3ccccc3)n2)cc1	-4	-15	3	-2	24	-4
Oc1ccc(/C=C/c2ccc3cccc(O)c3n2)cc1Br	-2	108*	4	6	-5	-12
CC(C)NC(=O)C1(C)CN(S(C)(=O)=O)CC(=O)N1Cc1cccs1 (stereo not given)	nt	nt	nt	nt	nt	-4
CC1=C(C(=O)N(C(C)C)C(C)C)CC(CC(=O)NCc2ccco2)C(=O)N1CCC1=CCCCC1 (stereo not given)	nt	nt	nt	6	nt	-6
CCCCn1cnc2sc(-c3ccccc3)cc2c1=O	-12	-9	8	-7	56*	-5
C=CCNC(=S)N(C)[C@H]1C[C@H]2c3[nH]c4c(-c5ccccc5)cccc4c3CCN2C(=O)[C@H]1[C@H](C)O	nt	nt	nt	nt	nt	-5
O=[N+]([O-])c1ccc(N=Nc2c(Cl)cc(O)cc2Cl)cc1	14	131*	35	-10	13	-4
Clc1ccc(COc2ccccc2CNCc2cccnc2)cc1	-3	-1	?	-1	-8	-8
Nc1nc2c(C(=O)N3CCCC3)nnn2c2ccccc12	nt	nt	nt	nt	nt	-6
NC(=S)Nc1cccc2[nH]ccc12	-18	-8	64*	1	7	5
Cn1c(-c2ccccc2)cnc1SCc1nc2ccccc2c(=O)[nH]1	-3	4	14	-10	104*	-5
NC(=O)N/N=C/c1ccc([N+](=O)[O-])o1	0	11	nt	7	nt	-5
Cc1cccc2c(N=Nc3ccccc3)c(O)[nH]c12	-17	-23	8	-2	61*	-6
Cc1cc(C)nc(/N=C(\N)Nc2ccc(CC(=O)OC(C)C)cc2)n1	-13	1	10	48*	-4	-14
COc1ccccc1CCn1cnc(-c2cccc(Br)c2)c1C(C)C	nt	nt	nt	nt	nt	-4
COC(C(=O)Nc1ccc(S(=O)(=O)Nc2cccc3ccccc23)cc1)c1ccccc1 (stereo not given)	-4	7	-15	-4	55*	-6
COC(=O)N1C[C@H](OCc2cn(-c3cc(Cl)cc(Cl)c3)nn2)[C@H](OCc2cn(-c3cc(Cl)cc(Cl)c3)nn2)C[C@@H]1c1ccccc1Br	nt	nt	nt	nt	nt	-4
COc1ccc(-c2nc(CCl)cs2)cc1OC	12	-1	-10	-2	14	-7
CCCCc1c(-c2ccccc2OC)ncn1Cc1cc(F)cc(F)c1	nt	nt	nt	nt	nt	-4
Cc1ccccc1Nc1nc(N)nc(-c2oc3ccccc3c2C)n1	-5	-7	56*	2	72*	-4
CC(=O)Oc1ccc(N2C(=O)C3C4C=CC(CO)(O4)C3C2=O)cc1 (stereo not given)	-17	-78	-16	0	10	-2
